Test results published in ChEMBL document CHEMBL1208778, “Synthesis and anti-cancer activity of chalcone linked imidazolones” (2010).
Activity calls are given as the source filed them. The calls are words filed in the database; no cut-off is given here.

Key:
[1] = test system: MCF7; test: Cell cycle arrest in human MCF7 cells assessed as accumulation at S phase at 10 uM after 24 hrs by FACS analysis; format: functional
Procedure, shortened: (§1)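 MCF-7 breast carcinoma cells were exposed to 10 µM test compound for 24 h, with DMSO as the vehicle control. Cell-cycle distribution was read by FACS as the percentage of cells in G0, G1, S and G2/M.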

[2] = test system: Malme-3M; test: Growth inhibition of human MALME-3M cells; format: functional
Procedure, shortened: (§2)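 Five-dose testing was run within the NCI (Bethesda) in vitro Anticancer Screen Program on a panel of 53 human tumour cell lines from nine cancer types. Growth inhibition is reported as GI50.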

[3] = test system: OVCAR-3; test: Growth inhibition of human OVCAR-3 cells; format: functional; procedure, shortened: as §2
[4] = test system: SN12C; test: Growth inhibition of human SN12C cells; format: functional
Procedure, shortened: (§3)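 Compounds that passed a preliminary screen were tested at five doses in the NCI (Bethesda) in vitro Anticancer Screen Program against a 53-line human tumour panel spanning leukemia, lung, colon, CNS, melanoma, ovarian, renal, prostate and breast. Growth inhibition is reported as GI50.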

[5] = test system: U-251; test: Growth inhibition of human U251 cells; format: functional; procedure, shortened: as §3
[6] = test system: NCI/ADR-RES; test: Growth inhibition of human NCI/ADR-RES cells; format: functional; procedure, shortened: as §2
[7] = test system: SF-268; test: Growth inhibition of human SF268 cells; format: functional; procedure, shortened: as §2
[8] = test system: HOP-62; test: Growth inhibition of human HOP62 cells; format: functional; procedure, shortened: as §2
[9] = test system: LOX IMVI; test: Growth inhibition of human LOXIMVI cells; format: functional; procedure, shortened: as §2
[10] = test system: HT-29; test: Growth inhibition of human HT-29 cells; format: functional; procedure, shortened: as §2
[11] = test system: MCF7; test: Induction of apoptosis in human MCF7 cells assessed as […] in PARP cleavage at 30 uM after 24 hrs by Western blot analysis; format: functional, cell-based
Procedure, shortened: (§4)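 MCF-7 breast carcinoma cells were exposed to 30 µM compound for 24 h, with CA-4 as positive control. Cell lysates were then immunoblotted with antibodies to procaspase-7 and cleavage-specific PARP, using β-actin as loading control.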

[12] = test system: SK-OV-3; test: Growth inhibition of human SKOV3 cells; format: functional; procedure, shortened: as §3
[13] = test system: RXF 393; test: Growth inhibition of human RXF393 cells; format: functional; procedure, shortened: as §2
[14] = test system: SK-MEL-5; test: Growth inhibition of human SK-MEL-5 cells; format: functional; procedure, shortened: as §2
[15] = test system: HOP-92; test: Growth inhibition of human HOP92 cells; format: functional; procedure, shortened: as §2
[16] = test system: SNB-19; test: Growth inhibition of human SNB19 cells; format: functional; procedure, shortened: as §3
[17] = test system: CAKI-1; test: Growth inhibition of human Caki1 cells; format: functional; procedure, shortened: as §2
[18] = test system: KM12; test: Growth inhibition of human KM12 cells; format: functional; procedure, shortened: as §2
[19] = test system: HCT-15; test: Growth inhibition of human HCT15 cells; format: functional; procedure, shortened: as §2
[20] = test system: MCF7; test: Induction of apoptosis in human MCF7 cells assessed as decrease in procaspase 7 level at 30 uM after 24 hrs by Western blot analysis; format: functional, cell-based; procedure, shortened: as §4
[21] = test system: HCT-116; test: Growth inhibition of human HCT116 cells; format: functional; procedure, shortened: as §2
[22] = test system: UACC-257; test: Growth inhibition of human UACC257 cells; format: functional; procedure, shortened: as §3
[23] = test system: NCI-H226; test: Growth inhibition of human NCI-H226 cells; format: functional; procedure, shortened: as §2
[24] = test system: SNB-75; test: Growth inhibition of human SNB75 cells; format: functional; procedure, shortened: as §3
[25] = test system: TK-10; test: Growth inhibition of human TK10 cells; format: functional; procedure, shortened: as §3
[26] = test system: UACC-62; test: Growth inhibition of human UACC62 cells; format: functional; procedure, shortened: as §3
[27] = test system: A498; test: Growth inhibition of human A498 cells; format: functional; procedure, shortened: as §2
[28] = test system: NCI-H522; test: Growth inhibition of human NCI-H522 cells; format: functional; procedure, shortened: as §2
[29] = test system: MCF7; test: Cell cycle arrest in human MCF7 cells assessed as accumulation at G1 phase at 10 uM after 24 hrs by FACS analysis; format: functional; procedure, shortened: as §1
[30] = test system: SK-MEL-28; test: Growth inhibition of human SK-MEL-28 cells; format: functional; procedure, shortened: as §2
[31] = test system: SK-MEL-2; test: Growth inhibition of human SK-MEL-2 cells; format: functional; procedure, shortened: as §2
[32] = test system: SF-539; test: Growth inhibition of human SF539 cells; format: functional; procedure, shortened: as §2
[33] = test system: MCF7; test: Cell cycle arrest in human MCF7 cells assessed as accumulation at S phase at 30 uM after 24 hrs by FACS analysis; format: functional
Procedure, shortened: (§5)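 MCF-7 cells were treated at 30 µM for 24 h alongside a DMSO control. Fractions in G0, G1, S and G2/M phases were measured by FACS, and values are means of three experiments.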

[34] = test system: ACHN; test: Growth inhibition of human ACHN cells; format: functional; procedure, shortened: as §2
[35] = test system: MDA-MB-231; test: Growth inhibition of human MDA-MB-231 cells; format: functional; procedure, shortened: as §2
[36] = test system: NCI-H23; test: Growth inhibition of human NCI-H23 cells; format: functional; procedure, shortened: as §2
[37] = test system: OVCAR-8; test: Growth inhibition of human OVCAR8 cells; format: functional; procedure, shortened: as §2
[38] = test system: MDA-MB-435; test: Growth inhibition of human MDA-MB-435 cells; format: functional; procedure, shortened: as §2
[39] = test system: T47D; test: Growth inhibition of human T47D cells; format: functional; procedure, shortened: as §3
[40] = test system: A549; test: Growth inhibition of human A549 cells; format: functional; procedure, shortened: as §2
[41] = test system: NCI-H460; test: Growth inhibition of human NCI-H460 cells; format: functional; procedure, shortened: as §2
[42] = test system: UO-31; test: Growth inhibition of human UO31 cells; format: functional; procedure, shortened: as §3
[43] = test system: HCC 2998; test: Growth inhibition of human HCC2998 cells; format: functional; procedure, shortened: as §2
[44] = test system: SF-295; test: Growth inhibition of human SF295 cells; format: functional; procedure, shortened: as §2
[45] = test system: EKVX; test: Growth inhibition of human EKVX cells; format: functional; procedure, shortened: as §2
[46] = test system: COLO 205; test: Growth inhibition of human COLO205 cells; format: functional; procedure, shortened: as §2
[47] = test system: MCF7; test: Cell cycle arrest in human MCF7 cells assessed as accumulation at G2/M phase at 10 uM after 24 hrs by FACS analysis; format: functional; procedure, shortened: as §1
[48] = test system: M14; test: Growth inhibition of human M14 cells; format: functional; procedure, shortened: as §2
[49] = test system: OVCAR-4; test: Growth inhibition of human OVCAR4 cells; format: functional; procedure, shortened: as §2
[50] = test system: MCF7; test: Cell cycle arrest in human MCF7 cells assessed as accumulation at G0 phase at 10 uM after 24 hrs by FACS analysis; format: functional; procedure, shortened: as §1
[51] = test system: NCI-H322M; test: Growth inhibition of human NCI-H322M cells; format: functional; procedure, shortened: as §2
[52] = Growth inhibition of human RPMI8266 cells; format: functional; procedure, shortened: as §2
[53] = test system: OVCAR-5; test: Growth inhibition of human OVCAR5 cells; format: functional; procedure, shortened: as §2
[54] = test system: K562; test: Growth inhibition of human K562 cells; format: functional; procedure, shortened: as §2
[55] = test system: MCF7; test: Cell cycle arrest in human MCF7 cells assessed as accumulation at G0 phase at 30 uM after 24 hrs by FACS analysis; format: functional; procedure, shortened: as §5
[56] = test system: SW-620; test: Growth inhibition of human SW620 cells; format: functional; procedure, shortened: as §3
[57] = Growth inhibition of human Hs 578T cells; format: functional; procedure, shortened: as §2
[58] = test system: MCF7; test: Growth inhibition of human MCF7 cells; format: functional; procedure, shortened: as §2
[59] = test system: 786-0; test: Growth inhibition of human 786-0 cells; format: functional; procedure, shortened: as §2
[60] = test system: MCF7; test: Cell cycle arrest in human MCF7 cells assessed as accumulation at G2/M phase at 30 uM after 24 hrs by FACS analysis; format: functional; procedure, shortened: as §5
[61] = test system: PC-3; test: Growth inhibition of human PC3 cells; format: functional; procedure, shortened: as §2
[62] = test system: BT-549; test: Growth inhibition of human BT549 cells; format: functional; procedure, shortened: as §2
[63] = test system: MCF7; test: Cell cycle arrest in human MCF7 cells assessed as accumulation at G1 phase at 30 uM after 24 hrs by FACS analysis; format: functional; procedure, shortened: as §5

GI50 [3]: 1560 nM
GI50 [5]: 2230 nM
GI50 [10]: 2970 nM
GI50 [12]: 3190 nM
GI50 [14]: 1800 nM
GI50 [19]: 1800 nM
GI50 [21]: 1460 nM
GI50 [23]: 2770 nM
GI50 [28]: 2360 nM
GI50 [30]: 2060 nM
GI50 [31]: 3660 nM
GI50 [34]: 2190 nM
GI50 [35]: 3870 nM
GI50 [36]: 3180 nM
GI50 [37]: 4180 nM
GI50 [38]: 2250 nM
GI50 [39]: 3090 nM
GI50 [40]: 6780 nM
GI50 [41]: 3900 nM
GI50 [43]: 1850 nM
GI50 [46]: 3400 nM
GI50 [49]: 4640 nM
GI50 [51]: 4580 nM
GI50 [53]: 2000 nM
GI50 [54]: 1420 nM
GI50 [56]: 2000 nM
GI50 [58]: 2300 nM
GI50 [59]: 2070 nM
GI50 [61]: 1950 nM
GI50 [62]: 2520 nM
SMILES: COc1cc(/C=C/C(=O)c2cccc(-n3cc(-c4ccc(Cl)cc4)[nH]c3=O)c2)ccc1O
Activity [1]: 18.1%
GI50 [2]: 3060 nM
GI50 [4]: 2870 nM
GI50 [6]: 2280 nM
GI50 [7]: 2500 nM
GI50 [8]: 2840 nM
GI50 [9]: 1630 nM
Activity [11]: Active
GI50 [13]: 6400 nM
GI50 [15]: 1260 nM
GI50 [16]: 3170 nM
GI50 [17]: 2640 nM
GI50 [18]: 1480 nM
Activity [20]: Active
GI50 [22]: 8690 nM
GI50 [24]: 2750 nM
GI50 [25]: 4670 nM
GI50 [26]: 2740 nM
GI50 [27]: 2820 nM
Activity [29]: 46.69%
GI50 [32]: 1780 nM
Activity [33]: 6.17%
GI50 [42]: 1670 nM
GI50 [44]: 10500 nM
GI50 [45]: 9610 nM
Activity [47]: 31.65%
GI50 [48]: 2860 nM
Activity [50]: 3.56%
GI50 [52]: 1330 nM
Activity [55]: 32.89%
GI50 [57]: 4670 nM
Activity [60]: 10.35%
Activity [63]: 50.61%
